# Compounds with a hit are over-represented: about 2.2% of the library has one in this group of screens.
# Jurkat NFkB inh – inhibitors of induced NF-kB luciferase reporter, primary screen, TCR NF-kB activation inhibitor project, cell-based, luminescence, uHTS | AID 435003, 2010 | Jurkat, PMA/ionomycin-induced NF-kB luciferase reporter | hit rate 0.53% among 330,000 | inhibition, % at 4 µM; in the data active = inhibition above about 50%
# miR-122 sensor – miR-122 Renilla sensor signal increase in Huh7, primary screen, miR-122 inhibitor project, cell-based, single point, plate reader; Huh7 miR-122 Renilla luciferase sensor, 48 h; neutral wells = 0, positive control = 100; activation (reporter increase), % at 12.5 µM; hit rate 0.3% among 340,000; AID 602342, 2012;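 active = mean replicate activation score at least 90 and every replicate individually at or above 90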;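 also: higher luciferase means less miR-122 activity so hits act as miR-122 inhibitors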
# NR2E3 ag-1 – NR2E3 agonists in two-hybrid cells, primary screen, cell-based, luminescence, CHO-S, Gal4-NCOR/VP16-NR2E3. AID 602229, 2012. hit rate 0.35% among 360,000. inhibition of corepressor binding, % at 3.98 µM. luciferase. Photoreceptor-specific nuclear receptor (Homo sapiens), Q9Y5X4;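 active = inhibition above the mean of all tested compounds plus 3 SD, cut at about 70% in these data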;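 also: 0% = DMSO with NR2E3 transfected cells and 100% = cells lacking NR2E3 construct; higher means lower luciferase signal from less NR2E3 corepressor binding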
# Target sequence (Q9Y5X4 whole entry, looked up, the tested form may be a part): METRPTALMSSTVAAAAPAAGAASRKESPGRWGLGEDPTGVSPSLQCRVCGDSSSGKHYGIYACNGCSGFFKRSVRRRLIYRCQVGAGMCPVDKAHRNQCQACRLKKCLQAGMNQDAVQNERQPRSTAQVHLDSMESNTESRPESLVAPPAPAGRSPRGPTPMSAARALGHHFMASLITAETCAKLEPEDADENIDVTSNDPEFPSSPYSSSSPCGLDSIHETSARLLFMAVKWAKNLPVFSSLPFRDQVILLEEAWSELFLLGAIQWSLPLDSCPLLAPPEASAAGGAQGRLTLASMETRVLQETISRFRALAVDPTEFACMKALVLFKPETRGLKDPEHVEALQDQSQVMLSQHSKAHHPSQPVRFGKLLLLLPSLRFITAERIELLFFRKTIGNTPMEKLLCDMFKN
# FGF22 binding-1 – binders of human FGF22 protein, primary screen, FGF22 synaptogenesis inhibitor project, biophysical, thermal shift, single point; Fibroblast growth factor 22 (Homo sapiens), Q9HCT0; recombinant FGF22 thermal shift, SYPRO orange fluorescence; percent of sucrose octasulfate shift, DMSO zero; activity (Tm shift, normalised), % at 9.99 µM; hit rate 1.5% among 340,000;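 active = mean Tm shift, scaled 0 neutral to 100 positive control, at about 1.3% or above, every replicate too, limit read from the data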
# Target sequence (Q9HCT0 whole entry, looked up): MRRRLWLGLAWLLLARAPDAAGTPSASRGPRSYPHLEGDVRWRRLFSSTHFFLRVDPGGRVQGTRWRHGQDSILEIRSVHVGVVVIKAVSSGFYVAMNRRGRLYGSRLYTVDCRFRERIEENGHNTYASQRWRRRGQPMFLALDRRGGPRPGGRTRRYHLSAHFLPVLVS
# NR2E3 ag-2 – inhibitors of NR2E3-RetCOR corepressor binding, primary screen, NR2E3 agonist project, biochemical, TR-FRET, GST-NR2E3, biotin-RetCOR | Photoreceptor-specific nuclear receptor (Homo sapiens), Q9Y5X4 | 1536-well | inhibition of corepressor binding, % at 4.78 µM | hit rate 0.12% among 320,000 | AID 2300, 2010;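 active = percent inhibition above the cutoff of mean plus 3 SD of all tested compounds, set per screening campaign, cut at about 20% in these data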;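 also: 0% = DMSO wells and 100% = biotin wells as full block of FRET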
#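 system = GST-tagged NR2E3 plus biotinylated RetCOR corepressor | input = 1.35 nM GST-NR2E3 | also added = 7 nM biotin-RetCOR | schedule = 5 h incubation at 4 °C | measured by = TR-FRET with europium anti-GST and streptavidin-D2, 340 nm excitation | read-out = percent loss of FRET ratio relative to control wells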
# 697 NFkB inh – inhibitors of PMA/ionomycin-induced NF-kB reporter, 697 cells, primary screen, B-cell NF-kB inhibitor project, cell-based, luminescence, uHTS. 697 B-cell NF-kB luciferase reporter, 16 h. inhibition, % at 4 µM. hit rate 0.33% among 330,000. AID 435022, 2010; in the data active = inhibition above about 35%
# NR2E3 ag confirm – NR2E3 agonist confirmation in cells, cell-based, luminescence, CHO-S two-hybrid; shares compounds with NR2E3 ag-1; CHO-S mammalian two-hybrid NR2E3-NCOR, luciferase luminescence; inhibition, % at 3.98 µM; hit rate 51% among 2,300; AID 624378, 2012;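 active = average inhibition above a cutoff equal to the mean inhibition of all tested compounds plus one SD, cut at about 70% in these data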;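 also: 0% = DMSO in NR2E3 cells and 100% = DMSO in cells lacking NR2E3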
# GAL4-VP16 luc – GAL4-VP16 reporter modulators, confirmation, counter-screen for NR2E3 agonist project, cell-based, luminescence, CHO-S, high throughput. shares compounds with NR2E3 ag-1. CHO-S GAL4-VP16 luciferase reporter. inhibition, % at 3.98 µM. hit rate 29% among 2,300. AID 624379, 2012;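 active = mean inhibition above a cutoff equal to the average over all tested compounds plus one standard deviation, cut at about 70% in these data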;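 also: luciferase from a UAS reporter driven by GAL4-VP16 transactivation; 0% = DMSO with VP16-transfected cells and 100% = DMSO with cells lacking VP16; higher means less reporter light so more repression of VP16 activity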
# miR-27b select – miR-27b levels after miR-122 inhibitor treatment, dose response, selectivity assay for miR-122 inhibitor project, cell-based, Huh7, RT-qPCR, dry powder; relative miR-27b level (unnormalised ratio), ratio at 35 µM; 35 tested, under 10 active; shares compounds with miR-122 sensor; Huh7 miR-27b levels, qRT-PCR, 48 h;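 active = compounds lowering miR-27b whose fitted half-maximal dose is at most twice their top tested dose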
# FGF22 binding-2 – binders of human FGF22 protein, dose response, FGF22 synaptogenesis inhibitor project, biophysical, thermal shift, cherry-pick retest | shares compounds with FGF22 binding-1 | recombinant FGF22 thermal shift, SYPRO orange fluorescence | hit rate 2% among 1,000 | thermal shift activity, °C (ΔTm) at 38 µM | AID 720646, 2013;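 active = fitted rise in melting shift crosses a set limit at or below the top valid dose tested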
# SYPRO no-protein – compound-only thermal shift signal without protein, dose response, artefact control for FGF22 binder project, biochemical, cherry-picked samples, RT-PCR instrument; AC50, µM (series often up to 38 µM); compound-only SYPRO orange thermal shift counter-screen, no protein; shares compounds with FGF22 binding-1; hit rate 2% among 1,000; AID 743019, 2013;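 active = rising signal whose fitted curve reaches the 0.54 level within the top valid dose, showing a melting point, actives reach about 13 µM in these data; inactive = the rest, including activity in the opposite direction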; also: value is where the raw curve crosses a fixed level and not half-maximal
# Starred values were filed as active, the others as inactive; i = inactive; . = no result given; [ ] = remark or other dose.
SMILES,Jurkat NFkB inh,miR-122 sensor,NR2E3 ag-1,FGF22 binding-1,NR2E3 ag-2,697 NFkB inh,FGF22 binding-2,SYPRO no-protein,others
NC(Cc1ccc(F)cc1)c1csc(Nc2ncccn2)n1 (stereo not drawn),.,.,50.5,-0.2,.,.,.,.,NR2E3 ag confirm=21.8;GAL4-VP16 luc=-6.6
N#Cc1cn(C2OC(CO)C(O)C2O)c2ncnc(N)c12 (stereo not drawn),.,-18.5,97.5*,0.0,.,.,.,.,NR2E3 ag confirm=99.6*;GAL4-VP16 luc=83.5*
O=C(NCCN1CCC2(CC1)C(=O)NCN2c1ccccc1)c1ccc2ccccc2c1,.,.,.,1.9*,.,.,0.034,i,
COc1cccc(-c2ccc([C@@H]3[C@@H](CO)N4CCCCN(C(=O)Cc5ccncc5)C[C@@H]34)cc2)c1,.,-1.6[16.7 µM],.,1.4*,.,.,0.065[42 µM],i,
CN(C)Cc1ccccc1OC(=O)N(C)C,-10.4,-4.8,-10.8,.,4.4,-7.8,.,.,
CCCN1[C@@H]2c3cccc(=O)n3C[C@H]1[C@H](CO)[C@H]2C(=O)N(C)C,.,.,.,-0.3,.,.,.,.,
COC(=O)[C@H]1[C@H](CO)[C@H]2Cn3c(cccc3=O)[C@@H]1N2CCc1ccccc1,.,.,.,0.1,.,.,.,.,
CC1([N+](=O)[O-])COP(=O)(NC2CC2)OC1 (stereo not drawn),.,.,-48.6,46.4*,.,.,.,i,
O=C(CN1CCOCC1)Nc1ccc(Br)cc1C(=O)c1ccccc1,4.8,100.4*,12.6,.,-1.0,-1.5,.,.,miR-27b select=0.943
O=C(O)[C@@H]1[C@@H](CO)[C@@H]2Cn3c(ccc(C4=CCCC4)c3=O)[C@H]1N2C(=O)Cc1ccccn1,.,5.0[16.7 µM],.,.,.,.,.,.,
COC(=O)[C@H]1[C@H](CO)[C@H]2Cn3c(ccc(-c4ccccc4)c3=O)[C@@H]1N2CC1CC1,.,-2.2[16.7 µM],.,-0.2,.,.,.,.,
Cc1ccccc1-n1c(O)c(/C=N/NC(=O)c2ccccc2O)c(=O)[nH]c1=S,6.3,26.4,-39.0,1.8*,-0.2,-9.4,-0.058,i,
Cc1cc(OCC(=O)NC(Cc2ccc(Cl)cc2)C(=O)O)c2c3c(c(=O)oc2c1)CCC3 (stereo not drawn),8.7,2.4,-24.3,1.7*,-0.3,18.8,-0.155,i,
NC(N)=N/N=C/c1ccc(N2CCOCC2)cc1,48.6,.,-9.6,0.2,2.3,8.2,.,.,
COC(=O)[C@H]1[C@H](CO)[C@H]2Cn3c(ccc(-c4cccc(OC)c4)c3=O)[C@@H]1N2C(=O)c1cnccn1,.,2.9[16.7 µM],.,-0.2,.,.,.,.,
CC=Cc1ccc2n(c1=O)C[C@H]1[C@H](CO)[C@@H](C(=O)N(C)C)N[C@@H]21 (mixture of isomers),.,-2.0[16.7 µM],.,1.7*,.,.,0.031,i,
O=C(O)[C@@H]1[C@@H](CO)[C@@H]2Cn3c(ccc(-c4ccccc4)c3=O)[C@H]1N2C(=O)C1CCCCC1,.,-8.4[16.7 µM],.,-0.1,.,.,.,.,
CC(=O)Nc1ccc(S(=O)(=O)N2Cc3ccccc3-n3nncc3C2)cc1,.,-6.1,11.6,23.2*,.,.,0.117,i,
COc1ccc(-c2cc(-c3ccccc3)[n+](C)c(-c3ccccc3)c2)cc1,41.9,.,-7.9,0.3,0.2,-7.8,.,.,
CN(C)Cc1c[nH]c2ccccc12,-4.1,-16.5,-22.2,18.6*,0.1,9.9,0.045,i,
CN1/C(=C\C=Nc2ccccc2)C(C)(C)c2ccccc21,2.9,-1.9,-1.1,.,0.3,-60.4,.,.,
O=C(Nc1ccccc1)c1cccn(Cc2ccccc2)c1=O,-3.6,.,-93.5,1.4*,-2.1,-79.9,-0.159,i,

# From PubChem
